“Also recorded” adds a separate entry of the source.
What was measured:
TR146 cells [1] = experiment: Cytokine determination in culture supernatants; assay type: cell-based, human; conditions: for Induction of cytokines (G-CSF) by peptide fragments: 15 µM, 24 h, individually or in combination
TR146 cells [2] = experiment: Cell damage assay; assay type: cell-based, human; conditions: for Damage of epithelial cells (LDH release) by peptide fragments: 70 µM, 24 h, individually or in combination; for Induction of damage (LDH release): Ece1-I-VIII at 70 µM (Fig. 2b)
Summary of the method: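 Confluent TR146 cells serum-starved overnight, then exposed to test peptides for 24 h in serum-free DMEM. Culture supernatants assayed for lactate dehydrogenase activity with a colorimetric cytotoxicity kit. Activity quantified against a recombinant porcine LDH standard curve.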

TR146 cells [3] = experiment: Western blotting of phospho-MKP1 and c-Fos induction; assay type: cell-based, human; conditions: for Induction of p-MKP1 and c-Fos by peptide fragments: 15 µM, 2 h, individually or in combination; for Induction of p-MKP1 and c-Fos: serum-free DMEM, 2 h post-stimulation, Western blot, Ece1-I-VIII incubated at 1.5 – 70 µM (Fig. 2a: 1.5 µM)
Summary of the method: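 Serum-starved TR146 cells treated for 2 h in serum-free DMEM, then lysed on ice for 30 min in modified RIPA buffer (pH 7.4) with protease and phosphatase inhibitors. 20 µg protein resolved on 12% SDS-PAGE and transferred to nitrocellulose. Blots probed for phospho-MKP1 and c-Fos (primary 1:1000, HRP secondary 1:10,000), detected by chemiluminescence. α-actin used as loading control.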

[4] = FRET intercalation into phospholipid liposomes; conditions: phospholipid liposomes (DOPC with or without cholesterol), 100 mM KCl, 5 mM HEPES, pH 7.0
Summary of the method: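 Probe-dilution FRET assay. Phospholipid liposomes carried 1% (mol/mol) each of donor NBD-PE and acceptor rhodamine-PE. Lipids were dried from chloroform, taken up in 100 mM KCl, 5 mM HEPES, pH 7.0, and tip-sonicated. They then went through three 30 min cycles of 60°C heating and 4°C cooling and were held at 4°C for at least 12 h. After test peptide addition, intercalation was read as the rise in the donor (531 nm) to acceptor (593 nm) intensity ratio.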

TR146 cells [5] = experiment: Calcium flux; assay type: cell-based, human; conditions: Fura-2, readings up to 3 h
Summary of the method: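 Confluent TR146 monolayers loaded for 1 h at 37°C/5% CO2 with Fura-2 (2.5 mM stock in Pluronic F-127/DMSO) plus probenecid in HEPES-buffered saline (2 mM CaCl2, 10 mM glucose, pH 7.4). Dye then replaced by saline. Baseline read for 10 min at excitation 340 nm/emission 520 nm. Peptides added at different concentrations. Cytosolic calcium expressed as a fluorescence ratio.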

[6] = Impedance spectroscopy of tethered bilayer lipid membranes; conditions: tBLMs, DOPC with or without cholesterol, 100 mM KCl, 5 mM HEPES, pH 7.0, room temperature
Summary of the method: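 tBLMs (10% tethering, 90% spacer lipids) were formed by solvent exchange from 3 mM lipid in ethanol, then buffered in 100 mM KCl, 5 mM HEPES, pH 7.0. Membranes were rinsed three times with buffer. Conductance and capacitance were recorded for 20 min before test peptide was injected at various concentrations, all at room temperature. Concentration-dependent conductance changes were averaged.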

[7] = Circular dichroism spectroscopy; assay type: physicochemical; conditions: 15 µM peptide, 100 mM KCl, 5 mM HEPES, pH 7
Summary of the method: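 Peptide at 15 µM in 100 mM KCl, 5 mM HEPES, pH 7.0, in a 1.0 mm quartz cuvette, run at 25°C and 40°C. Spectra are the average of four scans, collected at 1 nm intervals with 2 nm bandwidth.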

Planar lipid bilayers = conditions: 5 mM HEPES, 100 mM KCl, pH 7.0, 37°C, Ece1-III62–93 0.125 µM (DOPC), Ece1-III62–92K 4 µM
Summary of the method: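 Montal-Mueller planar bilayers were bathed in 5 mM HEPES, 100 mM KCl, pH 7.0 (specific conductivity 17.2 mS/cm) at 37°C. Test peptide was added and membrane current was recorded for permeabilization events up to rupture.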

red blood cells = experiment: Hemolysis of red blood cells; assay type: cell-based; conditions: not shown
[8] = test system: multiple human epithelial cell types; experiment: Direct lysis of epithelial cells; assay type: cell-based; conditions: not shown
TR146 cells [9] = experiment: Transcription factor; assay type: cell-based, human; conditions: 3 h post-stimulation, sub-lytic concentrations
Summary of the method: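 Serum-starved TR146 cells treated for 3 h in serum-free DMEM. Nuclear proteins recovered by differential lysis. 5 µg nuclear extract assayed for c-Fos DNA binding by plate-based transcription factor ELISA. Results expressed as fold-change in A450nm relative to resting cells.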

TR146 cells [10] = experiment: Whole cell patch clamp; assay type: cell-based, human; conditions: membrane potential −60 mV, room temperature
Summary of the method: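 TR146 cells cultured 48 h and recorded at 10–30% confluence while superfused with modified Krebs solution (pH 7.4). Pipettes 5–7 MΩ, filled with potassium acetate/KCl/HEPES/EGTA solution (free Ca2+ 40 nM). Current-voltage curves from 1 s steps, −100 to +50 mV. Treatments added to superfusate at final concentration, with vehicle controls and an ionomycin positive control. Cells analysed counted per condition.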

Substance | Induction of cytokines (G-CSF) by peptide fragments (TR146 cells [1]) | Damage of epithelial cells (LDH release) by peptide fragments (TR146 cells [2]) | Induction of p-MKP1 and c-Fos by peptide fragments (TR146 cells [3]) | Intercalation into lipid membranes (FRET) [4] | Induction of G-CSF secretion (TR146 cells [1]; 24 h post-stimulation) | Induction of damage (LDH release) (TR146 cells [2]; 24 h post-stimulation) | Calcium influx (intracellular calcium level) (TR146 cells [5]) | Permeabilization of tethered lipid membranes (conductance) [6] | Induction of p-MKP1 and c-Fos (TR146 cells [3]) | Secondary structure by circular dichroism [7] | Lesions induced in planar lipid membranes (Planar lipid bilayers) | also measured
Ece1-III62–85: N-terminal hydrophobic region of Ece1-III62–93 | Neither | Neither | Neither | – | – | – | – | – | – | – | – | –
Ece1-III62–93AA: Ece1-III62–93 with C-terminal KR motif substituted to AA | – | – | – | did not affect membrane intercalation | still induced | significantly reduced | significantly reduced | significantly reduced | still induced | – | – | –
Ece1-III86–93: C-terminal hydrophilic region of Ece1-III62–93 (KAFKGNKR; UniProt Q07730 86-93, looked up, fragment) | Neither | Neither | Neither | – | – | – | – | – | – | – | – | –
SIIGIIMGILGNIPQVIQIIMSIVKAFKGNK [Ece1-III62–92K] | – | – | – | induces | induces | induces | induces | induces | induces | α-helical | heterogeneous and transient lesions leading to membrane rupture | Induction of IL-1α secretion (TR146 cells [1]; 24 h post-stimulation): induces
SIIGIIMGILGNIPQVIQIIMSIVKAFKGNKR [Ece1-III62–93] | – | – | – | able to efficiently intercalate; also recorded: slightly enhanced intercalation for pure DOPC | – | induced | associated with calcium influx | enhanced in the presence of cholesterol | induced | α-helical conformation | heterogeneous and transient lesions leading finally to a rupture of the membrane | Hemolysis of red blood cells (red blood cells): induce hemolysis of red blood cells; Concentrations required to induce damage-associated cytokine IL-1α (TR146 cells [1]; 24 h post-stimulation): 70 µM; Concentrations required to induce damage-associated cytokine IL-6 (TR146 cells [1]; 24 h post-stimulation): 70 µM; Concentrations sufficient to induce G-CSF (TR146 cells [1]; 24 h post-stimulation): 1.5 to 15 µM; Concentrations sufficient to induce GM-CSF (TR146 cells [1]; 24 h post-stimulation): 1.5 to 15 µM; Induction of cytokines (TR146 cells [1]; 24 h post-stimulation, peptides 1.5 – 70 µM): induced; Direct lysis of multiple human epithelial cell types [8]: directly lyse multiple human epithelial cell types; Concentrations required to induce damage (LDH release) (TR146 cells [2]; 24 h post-stimulation): 70 µM; Concentrations sufficient to induce c-Fos DNA binding (TR146 cells [9]): 1.5 to 15 µM; Evoked current in epithelial cells (patch clamp) (TR146 cells [10]): causes an inward current

— PMC4851236 (Nature, 2016)
